In ChEMBL document CHEMBL4152290, “1H-Benzo[d]imidazoles and 3,4-dihydroquinazolin-4-ones: Design, synthesis and antitubercular activity” (Eur J Med Chem, 2018):
In brackets after ≈: the same amount, converted by molar mass.

Experiments:
[1] = Selectivity index, ratio of cytotoxic concentration for African green monkey Vero cells by MTT assay to MIC for Mycobacterium tuberculosis H37Rv ATCC 27294; assay type: toxicity; settings: read-out: Selectivity Index
[2] = Cytotoxicity against African green monkey Vero assessed as cell viability at 10 ug/ml after 72 hrs by neutral red uptake assay (reference value: 100%); assay type: cell-based; settings: chlorocebus sabaeus, Vero cells; read-out: Activity
Summary of the method: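 Seeding was 2×10^3/well for HepG2 and HaCat and 1×10^3/well for Vero. After 24 h, cells received 10 µg/mL final (2% DMSO) for 72 h at 37 °C, 5% CO2. They were washed with PBS, given neutral red 25 µg/mL in serum-free medium for 3 h, washed, and extracted 30 min with acetic acid/EtOH/water 1:50:49. A540 was read. Viability is relative to 2% DMSO controls; mean ± SEM, three experiments in triplicate.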

[3] = Cytotoxicity against African green monkey Vero assessed as cell viability at 10 ug/ml after 72 hrs by MTT assay (reference value: 100%); assay type: cell-based; settings: chlorocebus sabaeus, Vero cells; read-out: Activity
Summary of the method: (§1)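 Cells were grown in DMEM with 10% heat-inactivated FBS and penicillin-streptomycin, seeded at 2×10^3/well (HepG2, HaCat) or 1×10^3/well (Vero), then left 24 h. Compound was applied at 10 µg/mL final (2% DMSO) for 72 h at 37 °C, 5% CO2. MTT 1 mg/mL was added for 3 h, formazan dissolved in DMSO, and A595 read. Viability is expressed relative to 2% DMSO wells; mean ± SEM, triplicates, three independent experiments.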

[4] = Stability of the compound in PBS containing 10% DMSO at 37 degC measured after 24 hrs by HPLC analysis; assay type: physicochemical; settings: for remaining at 24 h: PBS containing 10% DMSO, read-out: Stability
[5] = Cytotoxicity against human HepG2 cells assessed as cell viability at 10 ug/ml after 72 hrs by MTT assay (reference value: 100%); assay type: cell-based; settings: read-out: Activity; summary of the method: as §1
Danio rerio [6] = species: Danio rerio; assay: Toxicity in Zebrafish AB embryos assessed as effect on larval survival rate at 3 to 20 uM; assay type: organism-based; settings: in vivo
Summary of the method: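 Wild-type AB zebrafish embryos are exposed from 2 hpf to 5 dpf at 3.0, 15.0 and 20.0 µM in fish water with 1% DMSO, at 28 °C on a 14/10 h light-dark cycle. Controls are fish water alone and 1% DMSO. Survival and hatching are checked daily under a stereomicroscope.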

[7] = Selectivity index, ratio of cytotoxic concentration for African green monkey Vero cells by neutral red uptake assay to MIC for Mycobacterium tuberculosis H37Rv ATCC 27294; assay type: toxicity; settings: read-out: Selectivity Index
Danio rerio [8] = species: Danio rerio; assay: Toxicity in Zebrafish AB embryos assessed as morphological alteration by measuring effect on body length of larvae at 3 to 20 uM measured at 2 to 5 days post fertilization by stereomicroscopic method; assay type: organism-based; settings: in vivo
Summary of the method: (§2)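 AB embryos are treated from 2 hpf to 5 dpf at 3.0, 15.0 and 20.0 µM in fish water with 1% DMSO, at 28 °C. Controls are fish water and 1% DMSO. Larvae are photographed under a stereomicroscope (3×) at 2 and 5 dpf, n = 30. Body length (µm), ocular distance (µm) and eye surface area (µm²) are measured from the images.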

[9] = Stability of the compound in PBS containing 10% DMSO at 37 degC measured after 3 hrs by HPLC analysis; assay type: physicochemical; settings: read-out: Stability
[10] = Selectivity index, ratio of cytotoxic concentration for human HaCaT cells by neutral red uptake assay to MIC for Mycobacterium tuberculosis H37Rv ATCC 27294; assay type: toxicity; settings: read-out: Selectivity Index
Danio rerio [11] = species: Danio rerio; assay: Cardiotoxicity in Zebrafish AB embryos assessed as heart beat rate at 3 uM measured at 2 days post fertilization by stereomicroscopic method (reference value: 128.7 to 146.3 bpm); assay type: organism-based; settings: in vivo, 48 h
Danio rerio [12] = species: Danio rerio; assay: Toxicity in Zebrafish AB embryos assessed as morphological alteration by measuring effect on ocular distance at 3 to 20 uM measured at 2 to 5 days post fertilization by stereomicroscopic method; assay type: organism-based; settings: in vivo; summary of the method: as §2
[13] = test system: Mycobacterium tuberculosis; assay: Antitubercular activity against Mycobacterium tuberculosis H37Rv ATCC 27294 after 7 days by resazurin dye based assay; assay type: functional; settings: H37Rv ATCC 27294, 168 h
Summary of the method: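 Resazurin microtiter MIC in 7H9 with 10% ADC. Two-fold dilutions from 1 mg/mL DMSO stocks span 25.0–0.05, 10.0–0.02 or 0.02–0.0004 µg/mL, with 2.5% DMSO final. Inoculum is bead-declumped culture grown in 7H9/10% OADC/0.05% Tween 80, diluted to OD600 0.006. Plates run 7 days at 37 °C, then 0.01% resazurin for 48 h. MIC is the lowest concentration preventing the blue-to-pink change. Three independent tests.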

[14] = Stability of the compound in PBS containing 10% DMSO at 37 degC measured immediately by HPLC analysis; assay type: physicochemical; settings: read-out: Stability
[15] = Stability of the compound in PBS containing 10% DMSO at 25 degC measured after 3 hrs by HPLC analysis; assay type: physicochemical; settings: buffer
[16] = Stability of the compound in PBS containing 10% DMSO at 37 degC measured after 48 hrs by HPLC analysis; assay type: physicochemical; settings: read-out: Stability
[17] = Stability of the compound in PBS containing 10% DMSO at 25 degC measured immediately by HPLC analysis; assay type: physicochemical; settings: read-out: Stability
Danio rerio [18] = species: Danio rerio; assay: Cardiotoxicity in Zebrafish AB embryos assessed as heart beat rate at 20 uM measured at 2 days post fertilization by stereomicroscopic method (reference value: 128.7 to 146.3 bpm); assay type: organism-based; settings: in vivo, 48 h
Danio rerio [19] = species: Danio rerio; assay: Induction of neurological impairment in Zebrafish AB embryos assessed as alteration in locomotor activity by measuring swimming activity at 3 to 20 uM measured at 5 days post fertilization; assay type: organism-based; settings: in vivo, 120 h
Summary of the method: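 Larvae were exposed from 2 hpf in fish water with 1% DMSO. At 5 dpf each larva was placed singly in a well of water or treatment solution. After 1 min acclimation, it was video-tracked for 5 min at 15 positions/s, and distance travelled was scored.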

[20] = Stability of the compound in PBS containing 10% DMSO at 25 degC measured after 12 hrs by HPLC analysis; assay type: physicochemical; settings: buffer
Danio rerio [21] = species: Danio rerio; assay: Cardiotoxicity in Zebrafish AB embryos assessed as heart beat rate at 3 uM measured at 5 days post fertilization by stereomicroscopic method (reference value: 148.1 to 158.2 bpm); assay type: organism-based; settings: in vivo, 120 h
[22] = Stability of the compound in PBS containing 10% DMSO at 25 degC measured after 48 hrs by HPLC analysis; assay type: physicochemical; settings: buffer
[23] = Stability of the compound in PBS containing 10% DMSO at 25 degC measured after 6 hrs by HPLC analysis; assay type: physicochemical; settings: buffer
Danio rerio [24] = species: Danio rerio; assay: Toxicity in Zebrafish AB embryos assessed as morphological alteration by measuring effect on surface area of eyes at 3 to 20 uM measured at 2 to 5 days post fertilization by stereomicroscopic method; assay type: organism-based; settings: in vivo; summary of the method: as §2
[25] = Selectivity index, ratio of cytotoxic concentration for human HaCaT cells by MTT assay to MIC for Mycobacterium tuberculosis H37Rv ATCC 27294; assay type: toxicity; settings: read-out: Selectivity Index
[26] = Stability of the compound in PBS containing 10% DMSO at 37 degC measured after 6 hrs by HPLC analysis; assay type: physicochemical; settings: read-out: Stability
Danio rerio [27] = species: Danio rerio; assay: Cardiotoxicity in Zebrafish AB embryos assessed as heart beat rate at 15 uM measured at 5 days post fertilization by stereomicroscopic method (reference value: 148.1 to 158.2 bpm); assay type: organism-based; settings: in vivo, 120 h

| Structure (SMILES) | selectivity ratio [1] | viability at 72 h, 10 ug/ml [2] [%] | viability at 72 h, 10 ug/ml [3] [%] | viability at 72 h, 10 ug/ml [5] [%] | Activity (Danio rerio [6]) | selectivity ratio [7] | remaining at 3 h [9] [%] | selectivity ratio [10] | Activity (Danio rerio [11]) [bpm] | Activity (Danio rerio [12]) | MIC [13] [µM] | remaining at 0 h [14] [%] | Stability [15] [%] | remaining at 48 h [16] [%] | remaining at 0 h [17] [%] | Activity (Danio rerio [18]) [bpm] | Activity (Danio rerio [19]) | Stability [20] [%] | Activity (Danio rerio [21]) [bpm] | Stability [22] [%] | other results |
| --- | --- | --- | --- | --- | --- | --- | --- | --- | --- | --- | --- | --- | --- | --- | --- | --- | --- | --- | --- | --- | --- |
| O=C(CSc1nc2ccccc2c(=O)[nH]1)NC1CCCCC1 | ≤ 32 | 92 | 90 | 86 | Non-Toxic | ≤ 32 | 109 | ≤ 32 | 149.5 | Non-Toxic | 0.97 (≈ 0.308 µg/mL) | 100 | 108 | 111 | 100 | 155.7 | Non-Toxic | 101 | 162.8 | 126 | Stability ([4]; buffer, 24 h): 127%; Activity (Danio rerio [8]): Non-Toxic; Stability [23]: 100%; Activity (Danio rerio [24]): Non-Toxic; selectivity ratio [25]: ≤ 32; remaining at 6 h [26]: 111%; Activity (Danio rerio [27]): 163 bpm |
| CC1CCC(NC(=O)CSc2nc3ccccc3c(=O)[nH]2)CC1 (stereo unspecified) | ≤ 32 | 95 | 84 | 89 | Non-Toxic | ≤ 32 | 80 | ≤ 32 | 122.3 | Non-Toxic | 0.24 (≈ 0.0795 µg/mL) | 100 | 97 | 48 | 100 | 146.4 | Non-Toxic | 100 | 147.7 | 125 | remaining at 24 h [4]: 43%; Activity (Danio rerio [8]): Non-Toxic; Stability [23]: 97%; Activity (Danio rerio [24]): Non-Toxic; selectivity ratio [25]: ≤ 32; remaining at 6 h [26]: 59%; Activity (Danio rerio [27]): 150.3 bpm |
| CC1CCCCC1NC(=O)CSc1nc2ccccc2c(=O)[nH]1 (stereo unspecified) | ≤ 32 | 95 | 102 | 94 | Non-Toxic | ≤ 32 | 92 | ≤ 32 | 156.3 | Non-Toxic | 0.94 (≈ 0.312 µg/mL) | 100 | 128 | 80 | 100 | 153.9 | Non-Toxic | 137 | 162.6 | 142 | remaining at 24 h [4]: 81%; Activity (Danio rerio [8]): Non-Toxic; Stability [23]: 122%; Activity (Danio rerio [24]): Non-Toxic; selectivity ratio [25]: ≤ 32; remaining at 6 h [26]: 75%; Activity (Danio rerio [27]): 163.4 bpm |
| C[C@H]1CC[C@H](NC(=O)CSc2nc3ccccc3c(=O)[nH]2)CC1 | ≤ 32 | 93 | 88 | 83 | Non-Toxic | ≤ 32 | 83 | ≤ 32 | 135.5 | Non-Toxic | 0.24 (≈ 0.0795 µg/mL) | 100 | 76 | 50 | 100 | 150.2 | Non-Toxic | 47 | 149.2 | 20 | remaining at 24 h [4]: 51%; Stability [23]: 67%; Activity (Danio rerio [24]): Non-Toxic; selectivity ratio [25]: ≤ 32; remaining at 6 h [26]: 87%; Activity (Danio rerio [27]): 157.4 bpm |
| O=C(CSc1nc2ccccc2c(=O)[nH]1)NC1CCCCCC1 | ≤ 32 | 94 | 91 | 99 | Non-Toxic | ≤ 32 | 81 | ≤ 32 | 139.6 | Non-Toxic | 0.48 (≈ 0.159 µg/mL) | 100 | 80 | 71 | 100 | 148.4 | Non-Toxic | 92 | 160.1 | 123 | remaining at 24 h [4]: 66%; Activity (Danio rerio [8]): Non-Toxic; Stability [23]: 90%; Activity (Danio rerio [24]): Non-Toxic; selectivity ratio [25]: ≤ 32; remaining at 6 h [26]: 67%; Activity (Danio rerio [27]): 160.4 bpm |
| CC1CCCC(NC(=O)CSc2nc3ccccc3c(=O)[nH]2)C1 (stereo unspecified) | ≤ 32 | 95 | 89 | 89 | Non-Toxic | ≤ 32 | 96 | ≤ 32 | 151.2 | Non-Toxic | 0.24 (≈ 0.0795 µg/mL) | 100 | 101 | 98 | 100 | 152.2 | Non-Toxic | 102 | 157.2 | 95 | remaining at 24 h [4]: 97%; Activity (Danio rerio [8]): Non-Toxic; Stability [23]: 102%; Activity (Danio rerio [24]): Non-Toxic; selectivity ratio [25]: ≤ 32; remaining at 6 h [26]: 101%; Activity (Danio rerio [27]): 157.4 bpm |
